Wnt act: activates Wnt/beta-catenin signaling in a reporter cell assay | hit rate 1.2% among 300,000 | activation, % at 9.35 µM | activator, plate reader | AID 743398; in the data active = activation above about 30%, passing the limit was not always enough; inconclusive = no clear call, values can overlap the other calls
NSD2 HMT inh: inhibitors of human histone methyltransferase NSD2 | inhibition, % at 12.5 µM | AID 743445 | O96028 | NSD2 peptide methylation, AlphaScreen, 120 min | hit rate 0.54% among 310,000; in the data active = inhibition above about 50%
MITF act: activators of MITF-driven TRPM1 promoter activity in SK-MEL-5 cells; hit rate 0.75% among 300,000; activation, % at 12.5 µM; SK-MEL-5 TRPM1-promoter luciferase, 24 h; % of positive control, neutral wells = 0;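 active = mean activation of at least 80% with every replicate also reaching 80%; inconclusive = mean reaches 80% but some replicate falls short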
esBAF inh: blocks esBAF chromatin remodeling in mouse ES cells | Bmi1-luciferase knock-in reporter, 24 h; 100% = twice the neutral-well signal | reporter increase, % at 12.5 µM | hit rate 2% among 350,000 | AID 602393; in the data active = activation above about 40%; inconclusive = no clear call, values can overlap the other calls;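 note: a rise in the Bmi1 reporter signal indicates esBAF inhibition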
Xi reactivation: reactivates the inactive X chromosome in mouse fibroblasts | XiGFP mouse fibroblasts, % GFP-positive cells imaging, 3 d; cells co-treated with 5-aza-dC sensitizer; scaled so ellipticine positive control = 100% | activation, % at 7.58 µM | hit rate 0.055% among 360,000;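 active = mean normalized replicate activation at least 10% and every replicate at or above 10%; inconclusive = only one of the two criteria met; inactive = mean below 10% and not all replicates reach 10%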
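material = 68-5-11 XiGFP fibroblast line | medium = DMEM plus 5-aza-dC sensitizer | schedule = 3 days compound exposure | benchmarks = positive control ellipticine, 6 µM final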
Casp6 inh: blocks human caspase-6 cleavage activity | purified caspase-6, Z-VEID-R110 cleavage fluorescence | inhibition, % at 12.5 µM | hit rate 0.53% among 350,000 | AID 686996;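 active = mean inhibition across replicates at least about 35%, with every replicate also reaching that limit, limit read from the data; inconclusive = only one of the two criteria met; inactive = neither criterion met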
Target sequence (P55212 24-179 limits assumed): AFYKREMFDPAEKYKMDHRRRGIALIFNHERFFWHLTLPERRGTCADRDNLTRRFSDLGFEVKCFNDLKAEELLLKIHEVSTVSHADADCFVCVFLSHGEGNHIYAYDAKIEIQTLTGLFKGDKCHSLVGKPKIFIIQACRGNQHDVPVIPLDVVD
Target sequence (P55212 194-293 limits assumed): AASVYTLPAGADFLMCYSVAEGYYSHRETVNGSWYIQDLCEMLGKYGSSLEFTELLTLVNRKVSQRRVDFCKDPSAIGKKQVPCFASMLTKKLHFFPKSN
Large screens that a line does not name were inactive; ! = a repeat was not active. An excerpt weighted towards active compounds, which were near 3% of everything screened.

Cc1cc(C(=O)COC(=O)c2ccc(F)cc2F)c(C)n1C1CC1	MITF act 117.6
CC(=O)Nc1nc(-c2ccc3c(c2)OCO3)cs1	Wnt act 52.7 (no result: NSD2 HMT inh)
OC(Cc1nc2ccccc2[nH]1)c1ccccc1Cl (centres undefined)	esBAF inh 55 (no result: Xi reactivation)
CC(C)c1cccc(-c2csc(C(O)c3ccco3)n2)c1 (centres undefined)	esBAF inh 54 (no result: MITF act)
O/N=C/c1cn(-c2ccccc2)nc1-c1ccc2c(c1)OCCO2	none (no result: Xi reactivation, Casp6 inh)
Cc1ccc2nc(-c3cccc(Br)c3)c(Cc3cccc(Cl)c3)n2c1	Wnt act 36, esBAF inh inconclusive (no result: NSD2 HMT inh, MITF act)
OCc1cccc(-c2csc(C(O)c3ccccc3)n2)c1 (centres undefined)	esBAF inh 41 (no result: MITF act)
Cc1ccc2oc(C(=O)N(Cc3ccc(N(C)C)cc3)C3CCS(=O)(=O)C3)c(C)c2c1 (centres undefined)	Casp6 inh 59
CCC(=O)N1[C@@H](CO)[C@@H](c2ccc(-c3ccc(F)cc3)cc2)C12CN(C(C)=O)C2	none (no result: Wnt act, NSD2 HMT inh, MITF act, esBAF inh)
O=C(COc1ccccc1[N+](=O)[O-])Nc1cccnc1	Wnt act inconclusive, esBAF inh 45.2
Nc1ccc2c(c1)Cc1cc(N)c(Br)cc1-2	none (no result: esBAF inh)
CC(=O)Nc1ccc2nc(-c3ccc(Br)o3)[nH]c2c1	none (no result: esBAF inh, Casp6 inh)
COc1ccc2c3c(n(C)c2c1)[C@@H](CO)N(C(=O)c1cccnc1)CC31CN(C)C1	none (no result: Wnt act, NSD2 HMT inh, MITF act, esBAF inh, Casp6 inh)
c1cnc2nc(-c3ccc4c(c3)OCO4)cn2c1	MITF act 87, esBAF inh inconclusive
CC1CCN(C(=O)Cn2nnc(-c3cccs3)n2)CC1	esBAF inh 48.4
Cc1cccc(C(=O)Nc2ccc3ccccc3c2)c1	esBAF inh 47
Cc1ccc(-c2cnc3c(c2)C(=O)N([C@@H](C)CO)C[C@H](C)[C@H](CN(C)Cc2ccccc2C(=O)O)O3)cc1	none (no result: Wnt act, NSD2 HMT inh, MITF act)
Cc1nn(CCCC(=O)NCCc2ccccc2)c(=O)c2nn(-c3ccccc3)c(C)c12	Casp6 inh 50.5
COC(=O)c1ccc(N2CCN(c3ccccc3)CC2)nc1	MITF act 100, esBAF inh 50
COCCNC(=O)c1ccc2c3n(nc2c1)-c1ccc(Cl)cc1CO3	MITF act 87, esBAF inh 63 (no result: NSD2 HMT inh)
CO[C@H]1CN(C)C(=O)c2ccc(NC(=O)CC(F)(F)F)cc2OC[C@H](C)NC[C@H]1C	none (no result: Wnt act, NSD2 HMT inh, MITF act, esBAF inh)
N/C(=N\OC(=O)c1cccnc1)c1ccccc1Cl	esBAF inh 74 (no result: Casp6 inh)
CCCOc1ccc(-c2cc(C(=O)NCC3CCCO3)c3ccccc3n2)cc1 (centres undefined)	esBAF inh 23
Cc1ccccc1CSc1nnc(NC(=O)C2COc3ccccc3O2)s1 (centres undefined)	none (no result: Xi reactivation, Casp6 inh)
CCCc1nc2ccc(Cl)cn2c1Cc1ccccc1	none (no result: NSD2 HMT inh, MITF act)
CCCCc1nc2cc(C(=O)N3CCCC3)ccc2o1	none
COc1ccc(C(=O)Nc2cccc(C)c2)cc1	Wnt act 58 (no result: MITF act, Xi reactivation)
O=C(NC(=O)N1CCN(c2ccccc2)CC1)c1ccc(Cl)cc1	esBAF inh 49 (no result: Wnt act, MITF act, Xi reactivation, Casp6 inh)
c1ccc(-n2ncc3c2ncn2cnnc32)cc1	none (no result: Wnt act, NSD2 HMT inh, Xi reactivation, Casp6 inh)
Cc1ccc(S(=O)(=O)N(CC(=O)O)Cc2ccco2)cc1	Casp6 inh 63 (no result: esBAF inh)
Cc1c(C(=O)/C=C/c2ccccc2F)c2cc(O)ccc2n1C	esBAF inh 57.0 (no result: MITF act)
Cc1ccc(C(=O)NNC(=O)c2ccc(C)cc2)cc1	none (no result: esBAF inh)
C[C@H](CO)N1C[C@H](C)[C@@H](CN(C)Cc2ccncc2)Oc2c(NC(=O)NC3CCCCC3)cccc2C1=O	none (no result: Wnt act, NSD2 HMT inh, MITF act, esBAF inh, Casp6 inh)
Cc1ccc(-n2c(C)c(C)c3c(NCCCO)ncnc32)cc1	esBAF inh 59

Screening data as filed in PubChem.
